The record followed here is ChEMBL document CHEMBL3612064, “Oxidative Reactivities of 2-Furylquinolines: Ubiquitous Scaffolds in Common High-Throughput Screening Libraries” (J Med Chem, 2015).

“And” between values parts separate entries of the source, which are not always exact repeats. Equal values may be shown once. The source made the active and inactive calls. The rule behind the calls is not given here. A value given as a limit tells only on which side of the number the result lay.

Series [1] is described as follows: Stability in DMSO solution assessed as parent compound remaining at 10 mM incubated for 38 days exposed to laboratory air by HPLC method.
In series [2] the target is T1, DNA dC->dU-editing enzyme APOBEC-3G (Homo sapiens, UniProt Q9HC16). In words: Inhibition of APOBEC3G (unknown origin) assessed as remaining enzyme activity at 200 uM using ssDNA oligomer 5'-6-FAM-AAA-TAT-TCC-CTA-ATA-GAT-AAT-GTG-A-TAMRA-3' by fluorescence-based deamination assay. The gist of the method: (§1)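 Recombinant A3G was expressed and purified. A freshly prepared DMSO stock (day 0) was tested in dose response up to 200 μM. The read-out was the fluorescence-based ssDNA C-to-U deamination assay with a 5'-6-FAM/3'-TAMRA oligo, detected after uracil DNA glycosylase processing. Performed in triplicate, mean ± SD.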

Series [3] in a line: Drug metabolism assessed as compound formation using compound-1 by LC-MS method. Format: physicochemical. The gist of the method:
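10 mM DMSO stocks were gently shaken at 25 °C open to air and analysed on day 38 by LC-MS. The LC-MS used a C18 column (0.5 × 150 mm, 5 μm) at 15 μL/min with trifluoroacetic and formic acid modifiers, and an ion-trap MS in positive-ion mode. Decomposition products were scored as detected or not detected.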

Series [4] can be described thus: Drug metabolism in DMSO solution assessed as compound formation incubated for 38 days exposed to laboratory air by LC/MS method. Format: physicochemical. The note with it: 912 h.
Series [5] in a line: Drug metabolism assessed as oxidative compound decompostion after irradiation with visible light under oxygen-saturated environment in presence of rose bengal photosensitizer using compound-1 by LC/MS method. Format: physicochemical.
Series [6] addresses T1, DNA dC->dU-editing enzyme APOBEC-3G. In words: Inhibition of APOBEC3G (unknown origin) assessed as reduction enzyme efficiency at 200 uM using ssDNA oligomer 5'-6-FAM-AAA-TAT-TCC-CTA-ATA-GAT-AAT-GTG-A-TAMRA-3' by fluorescence-based deamination assay. The gist of the method:
as §1

Series [7] can be described thus: Drug metabolism assessed as formation of oxidative decomposition products by LC-MS method. Format: physicochemical.
Series [8] can be described thus: Drug level assessed as compound formation using compound-1 in DMSO incubated for 16 months by LC-MS method. Format: physicochemical. The note with it: 11688 h.
Series [9] is described as follows: Drug level assessed as compound formation using compound-1 in DMSO incubated for 16 months by IR method. Format: physicochemical. The note with it: 11688 h.
Series [10] in a line: Drug level assessed as compound formation using compound-1 in DMSO incubated for 16 months by 1H and 13C NMR method. In kind it is physicochemical. The note with it: 11688 h.
Series [11] is described as follows: Toxicity against HEK293T cells assessed as cell viability at 50 uM incubated for 5 days. Format: cell-based, HEK-293T. The note with it: human, read-out: Activity.
Series [12] in a line: Drug metabolism assessed as oxidative compound decompostion after irradiation with visible light under oxygen-saturated environment using [18]O2 in presence of rose bengal photosensitizer using by LC/MS method. Format: physicochemical.
In series [13] the target is T1, DNA dC->dU-editing enzyme APOBEC-3G. The series can be described thus: Inhibition of APOBEC3G (unknown origin) up to 200 uM using ssDNA oligomer 5'-6-FAM-AAA-TAT-TCC-CTA-ATA-GAT-AAT-GTG-A-TAMRA-3' by fluorescence-based deamination assay. Put shortly: as §1
Series [14] shares this target. In words: Inhibition of APOBEC3G (unknown origin) assessed as remaining enzyme activity at 200 uM incubated for 38 days using ssDNA oligomer 5'-6-FAM-AAA-TAT-TCC-CTA-ATA-GAT-AAT-GTG-A-TAMRA-3' by fluorescence-based deamination assay. Put shortly:
(§2)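 A DMSO stock of the compound was aged in a closed microcentrifuge tube at 20-22 °C on the bench. The same stock was re-tested against recombinant A3G in dose response up to 200 μM at days 3, 21, 38 and 72. The assay was the fluorescence-based C-to-U deamination assay on a 6-FAM/TAMRA ssDNA oligo, with uracil DNA glycosylase in the read-out. Triplicates, mean ± SD.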

Series [15] has the same target. The series can be described thus: Inhibition of APOBEC3G (unknown origin) assessed as remaining enzyme activity at 200 uM incubated for […] using ssDNA oligomer 5'-6-FAM-AAA-TAT-TCC-CTA-ATA-GAT-AAT-GTG-A-TAMRA-3' by fluorescence-based deamination assay.
Series [16] has the same target. In words: Inhibition of APOBEC3G (unknown origin) fluorescence-based ssDNA C-to-U deaminase assay.
Series [17] has the same target. In words: Inhibition of APOBEC3G (unknown origin) assessed as remaining enzyme activity at 200 uM incubated for 3 days using ssDNA oligomer 5'-6-FAM-AAA-TAT-TCC-CTA-ATA-GAT-AAT-GTG-A-TAMRA-3' by fluorescence-based deamination assay. The gist of the method:
as §2

Series [18] shares this target. The series can be described thus: Inhibition of APOBEC3G (unknown origin) up to 200 uM incubated for 3 to 72 days using ssDNA oligomer 5'-6-FAM-AAA-TAT-TCC-CTA-ATA-GAT-AAT-GTG-A-TAMRA-3' by fluorescence-based deamination assay. To be noted: TDE = time-dependent effect. The gist of the method: as §2
Series [19] shares this target. In words: Inhibition of APOBEC3G (unknown origin) assessed as remaining enzyme activity at 200 uM incubated for 21 days using ssDNA oligomer 5'-6-FAM-AAA-TAT-TCC-CTA-ATA-GAT-AAT-GTG-A-TAMRA-3' by fluorescence-based deamination assay. Put shortly:
as §2

In series [20] the target is DNA dC->dU-editing enzyme APOBEC-3A (Homo sapiens, UniProt P31941). The series can be described thus: Inhibition of APOBEC3A (unknown origin) by fluorescence-based ssDNA C-to-U deaminase assay. The gist of the method: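 Recombinant purified A3A was tested in dose-response up to 200 μM, with compound from DMSO stock. C-to-U deamination was read by fluorescence from the 6-FAM/TAMRA-labelled probe in a coupled uracil DNA glycosylase step, and IC50 was taken from the dose-response curve.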

In series [21] the target is T1, DNA dC->dU-editing enzyme APOBEC-3G. The series can be described thus: Inhibition of APOBEC3G (unknown origin) using ssDNA oligomer 5'-6-FAM-AAA-TAT-TCC-CTA-ATA-GAT-AAT-GTG-A-TAMRA-3' by fluorescence-based deamination assay. The gist of the method:
as §1

T1 sequence (Q9HC16 whole entry): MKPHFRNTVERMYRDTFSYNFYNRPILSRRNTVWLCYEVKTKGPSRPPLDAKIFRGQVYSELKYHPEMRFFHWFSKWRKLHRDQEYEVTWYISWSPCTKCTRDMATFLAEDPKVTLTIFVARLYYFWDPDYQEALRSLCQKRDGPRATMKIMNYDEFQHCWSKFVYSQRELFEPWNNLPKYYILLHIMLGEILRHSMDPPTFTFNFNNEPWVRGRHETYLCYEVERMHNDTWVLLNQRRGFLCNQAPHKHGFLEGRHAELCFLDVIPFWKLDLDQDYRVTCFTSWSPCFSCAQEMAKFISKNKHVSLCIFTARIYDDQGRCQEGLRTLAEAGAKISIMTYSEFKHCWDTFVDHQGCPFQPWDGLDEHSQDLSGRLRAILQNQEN
Chain of DNA dC->dU-editing enzyme APOBEC-3A (P31941 whole entry): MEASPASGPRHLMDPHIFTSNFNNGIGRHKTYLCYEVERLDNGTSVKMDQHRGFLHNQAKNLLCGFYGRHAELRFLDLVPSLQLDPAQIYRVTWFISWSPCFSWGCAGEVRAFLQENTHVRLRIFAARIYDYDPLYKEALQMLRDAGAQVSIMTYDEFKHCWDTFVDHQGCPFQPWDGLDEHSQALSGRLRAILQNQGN

On to `O=C(O)c1cc(-c2ccco2)cc2ccccc12`, for which the amount remaining at 912 h, 10000 µM in [1] stood at 89%.

Take `COc1ccc(CCNC(=O)c2cc(-c3ccc(C)o3)nc3ccccc23)cc1`: in [1], the fraction remaining at 912 h, 10000 µM is 84%.

For `O=C(O)c1cc(C(=O)Nc2nnc(-c3ccncc3)s2)c2ccccc2n1`, the Activity in series [2] is 43%. Moreover, the Drug metabolism entry in series [3], in series [4] and in [5] was “metabolite_detected” throughout.

For `O=C(O)c1ccnc(-c2ccco2)c1`, the share remaining at 912 h, 10000 µM in [1] is 92%.

Regarding `Cc1ccc(-c2cc(C(=O)N3CCN(S(C)(=O)=O)CC3)c3ccccc3n2)o1`, the fraction remaining at 912 h, 10000 µM in series [1] stood at 26%.

Take `Cc1ccc(-c2ccc3ccccc3n2)o1`: the fraction remaining at 912 h, 10000 µM in series [1] turned out to be 102%.

As to `Cc1ccc(-c2cc(C(=O)NC(C)C3CCCO3)c3ccccc3n2)o1` (configuration not stated), the share remaining at 912 h, 10000 µM in series [1] is 55%.

On to `COC(=O)c1cc(NC(=O)c2cc(-c3ccc(C)o3)nc3ccccc23)cc(C(=O)OC)c1`, for which, in series [1], the share remaining at 912 h, 10000 µM amounted to 19%.

Turning to `Cc1ccc(-c2cc(C(=O)Nc3nnc(-c4ccncc4)s3)c3ccccc3c2)o1`, the fraction remaining at 912 h, 10000 µM in series [1] amounted to 25%.

For `O=C(Nc1nnc(-c2ccncc2)s1)c1cc(-c2ccco2)cc2ccccc12`, the amount remaining at 912 h, 10000 µM in [1] amounted to 0%.

As for `CC1(O)C=CC(OO)(c2cc(C(=O)Nc3nnc(-c4ccncc4)s3)c3ccccc3n2)O1` (configuration not stated), in series [2], the inhibition (commonly the percentage by which the read-out fell short of the control) was “inactive”. Further, the Drug metabolism result in [3] and in series [5] was “metabolite_detected” throughout.

`Cc1ccc(-c2cc(C(=O)NCc3ccc4c(c3)OCO4)c3ccccc3n2)o1`: in [1], the fraction remaining at 912 h, 10000 µM turned out to be 56%.

Regarding `O=C(Nc1nnc(-c2ccncc2)s1)c1ccnc(-c2ccco2)c1`, the fraction remaining at 912 h, 10000 µM in series [1] was found to be 90%.

Turning to `c1coc(-c2ccc3ccccc3n2)c1`, the fraction remaining at 912 h, 10000 µM in series [1] amounted to 117%.

Consider `O=C(O)c1cc(-c2ccco2)nc2ccccc12`, for which the share remaining at 912 h, 10000 µM in series [1] was found to be 69%.

Regarding `O=CCC(=O)c1cc(C(=O)Nc2nnc(-c3ccncc3)s2)c2ccccc2n1`, in [4], the Drug metabolism result is “metabolite_detected”.

`CC1(OO)C=CC(O)(c2cc(C(=O)Nc3nnc(-c4ccncc4)s3)c3ccccc3n2)O1` (configuration not stated): the inhibition result in series [2] is “inactive”. Also, the Drug metabolism entry in series [3] and in series [5] was “metabolite_detected” throughout.

As for `O=C(Nc1nnc(-c2ccncc2)s1)c1cc(=O)[nH]c2ccccc12`, the inhibition in series [6] worked out at 50%. Further, in [2], the Activity worked out at 83%. For the same compound, the Drug metabolism entry in series [7], in series [8], in series [9], in series [4], in series [10] and in series [5] was “metabolite_detected” each time.

Regarding `O=C(NNC(=O)c1cc(-c2ccco2)nc2ccccc12)NC1CCCCC1`, the amount remaining at 912 h, 10000 µM in [1] came out at 64%.

As for `Cc1ccc(-c2cc(C(=O)Nc3nnc(-c4ccncc4)s3)ccn2)o1`, the fraction remaining at 912 h, 10000 µM in series [1] is 34%.

With `Cc1ccc(-c2cc(C(=O)Nc3nnc(-c4ccncc4)s3)c3ccccc3n2)o1`, the viability at 120 h, 50 µM in series [11] was more than 85%. Further, in series [12], the Drug metabolism entry is “metabolite_detected”. In [13], the inhibition entry is “inactive”. Moreover, the Activity in series [14] stood at 29%; in series [15], 29%; in series [17], 82%; in series [19] it was 55%. Also, the IC50 (usually the point on the concentration scale where inhibition reaches its midpoint) was 10.8 µM and 50.3 µM in series [16]; 2.8 µM and 9.8 µM in [20]. Besides, in series [18], the inhibition result was “tde”. In [1], the fraction remaining at 912 h, 10000 µM was determined as 6%.

For the compound `Cc1cccc(NC(=O)c2cc(-c3ccc(C)o3)nc3ccccc23)n1`, in [1], the share remaining at 912 h, 10000 µM is 73%.

Consider `Cc1ccc(-c2cc(C(=O)O)ccn2)o1`, for which, in [1], the amount remaining at 912 h, 10000 µM was 85%.

Take `Cc1ccc(-c2cc(C(=O)O)c3ccccc3c2)o1`: the fraction remaining at 912 h, 10000 µM in series [1] came to 82%.

Consider `O=C(Nc1nnc(-c2ccncc2)s1)c1cc(-c2ccco2)nc2ccccc12`, for which, in series [1], the fraction remaining at 912 h, 10000 µM amounted to 101%.

As for `Cc1ccc(-c2cc(C(=O)O)c3ccccc3n2)o1`, the share remaining at 912 h, 10000 µM in series [1] came to 83%.

With `O=C(O)/C=C\C(=O)c1cc(C(=O)Nc2nnc(-c3ccncc3)s2)c2ccccc2n1`, the Drug metabolism result in series [4] is reported as “metabolite_detected”.

Turning to `Cc1ccc(-c2cc(C(=O)NC3CCCCC3)c3ccccc3n2)o1`, the fraction remaining at 912 h, 10000 µM in series [1] was found to be 54%.

For `CC(=O)/C=C\C(=O)c1cc(C(=O)Nc2nnc(-c3ccncc3)s2)c2ccccc2n1`, the Drug metabolism result in series [3], in series [4] and in series [5] was “metabolite_detected” in each case. In series [21], the IC50 is 20 µM.

As to `Nc1nnc(-c2ccncc2)s1`, the inhibition entry in [2] was “inactive”.
